# Assay results from different studies.
# Compare with care: the assays were run in different laboratories.
# Target: Interleukin-1 receptor-associated kinase 4 (IRAK4, Homo sapiens, UniProt Q9NWZ3)
# Sequence (Q9NWZ3 1-460, as in one of the studies): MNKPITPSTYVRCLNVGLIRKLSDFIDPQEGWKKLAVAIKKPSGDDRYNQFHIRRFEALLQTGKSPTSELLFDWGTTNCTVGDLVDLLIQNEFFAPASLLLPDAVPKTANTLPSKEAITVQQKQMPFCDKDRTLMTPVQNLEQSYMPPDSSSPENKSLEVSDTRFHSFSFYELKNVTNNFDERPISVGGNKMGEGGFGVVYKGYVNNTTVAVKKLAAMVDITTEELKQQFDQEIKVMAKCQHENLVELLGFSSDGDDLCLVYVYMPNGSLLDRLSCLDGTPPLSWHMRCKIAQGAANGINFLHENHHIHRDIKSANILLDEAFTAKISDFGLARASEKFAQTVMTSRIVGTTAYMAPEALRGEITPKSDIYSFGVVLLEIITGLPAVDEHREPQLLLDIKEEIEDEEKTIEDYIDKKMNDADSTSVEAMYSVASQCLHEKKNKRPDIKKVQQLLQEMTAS
Structure (SMILES),test,conditions,remaining binding [%]
CN(C)c1nccc(-c2cnc3ncccn23)n1,binding,1 µM,74
O=C(c1ccc(Nc2ncc(Cl)c(-c3cc4ccccc4s3)n2)cc1)N1CCC(N2CCCC2)CC1,"binding, competition with immobilised ligand",1 µM,57
CN(CCCC(F)(F)F)c1nccc(-c2cnn3ncccc23)n1,binding,1 µM,100
O=C(Nc1ccc(Oc2ccc(F)cc2)cc1)N1CCc2ncccc2[C@H]1c1ccc(F)cc1,"cell-free assay, competition with immobilised ligand",1 µM,96
CN(C)c1ncc(F)c(-c2cnn3ncccc23)n1,binding,1 µM,69
CN([C@@H]1CCc2c(CC(=O)O)c3cc(S(C)(=O)=O)ccc3n2C1)S(=O)(=O)c1ccc(F)cc1,"cell-free assay, competition with immobilised ligand",1 µM,95
FC(F)(F)Oc1cccc(-c2cnc3ccc(-c4ccncc4)nn23)c1,"cell-free assay, competition with immobilised ligand",5 µM,1.6
O=C(NCc1ncc(C(F)(F)F)cc1Cl)c1ccc2c(c1)C1(CCS(=O)(=O)CC1)[C@H](C1CC1)N2S(=O)(=O)c1ccc(F)cc1,"cell-free assay, competition with immobilised ligand",1 µM,100
C[C@H]1CCN(c2nccc(-c3cnn4ncccc34)n2)C1,binding,1 µM,73
CNCc1ccccc1-c1csc([C@H](C)Nc2nc(C)nc3cc(OC)c(OC)cc23)c1,"cell-free assay, competition with immobilised ligand",1 µM,89
Cc1cnc(Nc2ccc(C(=O)N3CCC(N4CCCC4)CC3)cc2)nc1-c1cc2ccccc2s1,"binding, competition with immobilised ligand",1 µM,45
Cc1cnn2ncc(-c3ccnc(N(C)C)n3)c2c1,binding,1 µM,100
CNC(=O)[C@@H]1CC[C@@H](n2c(-c3ccc4cnccc4c3)nc3ccc(C(=O)NCc4cccc(C(N)=O)c4)cc32)C1,"binding, competition with immobilised ligand",1 µM,100
Nc1ncc2c(n1)-c1c([nH]c3ccc(C#CC4CC4)cc13)CCCC2,"binding, competition with immobilised ligand",1 µM,86
CCS(=O)(=O)c1cc2cc(C[C@@](O)(CC(C)(C)c3ccc(F)cc3C(N)=O)C(F)(F)F)[nH]c2cn1,"cell-free assay, competition with immobilised ligand",1 µM,100
c1cnn2ncc(-c3ccnc(N4CCC45COC5)n3)c2c1,binding,1 µM,79
O=C(NCC1CCOCC1)c1n[nH]cc1NC(=O)c1c(F)cccc1F,"binding, competition with immobilised ligand",1 µM,100
O=C(NCCCC1CCCCC1)c1ccc(CNC(=O)c2cnn(-c3ccccc3)c2C(F)(F)F)cc1,"cell-free assay, competition with immobilised ligand",0.1 µM,100
COc1cnc(Nc2cccc(S(N)(=O)=O)c2)nc1N1CCN(c2ccccc2)C(=O)C1,"binding, competition with immobilised ligand",1 µM,88
O=C(NCCCN1CCOCC1)c1ccc(Nc2ncc(Cl)c(-c3ccc(Cl)s3)n2)cc1,"binding, competition with immobilised ligand",1 µM,75
